Screening results as filed in PubChem.
Most compounds without a hit are left out; they make up all but 2.3% or so of the library.
TRPC4 PAM: allosteric potentiators of mouse TRPC4 channel; HEK293 TRPC4beta/mu-opioid, DAMGO EC20, Fluo-4 Ca2+ flux; stronger effect = higher value; AID 2227; B-score at 10 µM; 310,000 compounds, 0.42% hits;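 active = B-score of calcium response area above 5 SD of library B-scores, with initial fluorescence ratio within 5 SD of library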
TRPC6 inhibitor: blocks the mouse TRPC6 cation channel | Q61143 | HEK293-TRPC6, membrane potential dye, ACh-evoked depolarization; stronger effect = lower value | B-score at 10 µM | 310,000 compounds, 1.1% hits | AID 2553;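 active = B-score under library mean minus 3 SD, initial fluorescence not abnormally high, positive integrated signal ratio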;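 also: B-score derived from integrated fluorescence ratio over the kinetic read; more negative B-score means stronger inhibition of depolarization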
Target sequence (Q61143 whole entry, looked up): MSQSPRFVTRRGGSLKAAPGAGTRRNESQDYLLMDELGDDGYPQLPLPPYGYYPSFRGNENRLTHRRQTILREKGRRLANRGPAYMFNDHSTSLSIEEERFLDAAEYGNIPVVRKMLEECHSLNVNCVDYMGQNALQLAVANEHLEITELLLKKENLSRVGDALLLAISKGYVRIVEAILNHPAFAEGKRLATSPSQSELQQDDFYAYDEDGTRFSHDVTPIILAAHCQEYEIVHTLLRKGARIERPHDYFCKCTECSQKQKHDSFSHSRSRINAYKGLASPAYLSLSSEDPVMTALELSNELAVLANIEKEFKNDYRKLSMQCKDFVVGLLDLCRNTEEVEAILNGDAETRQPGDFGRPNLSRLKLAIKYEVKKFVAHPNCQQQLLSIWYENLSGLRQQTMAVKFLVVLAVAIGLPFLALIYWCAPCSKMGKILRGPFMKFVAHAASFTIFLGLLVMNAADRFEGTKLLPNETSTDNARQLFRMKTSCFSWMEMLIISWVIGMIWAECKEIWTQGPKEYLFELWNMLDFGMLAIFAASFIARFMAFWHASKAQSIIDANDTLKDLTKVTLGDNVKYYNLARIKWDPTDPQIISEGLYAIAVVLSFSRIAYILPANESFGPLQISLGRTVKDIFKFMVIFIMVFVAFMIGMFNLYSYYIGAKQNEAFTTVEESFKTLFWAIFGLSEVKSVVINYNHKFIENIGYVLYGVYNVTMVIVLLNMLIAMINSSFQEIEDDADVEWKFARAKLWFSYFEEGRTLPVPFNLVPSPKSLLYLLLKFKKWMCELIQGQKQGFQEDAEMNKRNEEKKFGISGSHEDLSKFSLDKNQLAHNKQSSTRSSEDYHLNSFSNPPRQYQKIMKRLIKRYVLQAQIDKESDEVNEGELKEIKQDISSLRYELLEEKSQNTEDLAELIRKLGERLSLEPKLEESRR
TRPC4 act: activators of mouse TRPC4 channel; Q9QUQ5; B-score at 10 µM; 310,000 compounds, 0.49% hits; HEK293 TRPC4beta/mu-opioid, Fluo4 calcium fluorescence; stronger effect = higher value;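 active = B-score above 5 SD of library B-scores, and initial fluorescence ratio not above library mean plus 5 SD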;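 also: positive B-score marks a calcium rise read as TRPC4 activation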
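Material: TRPC4beta and mu-opioid receptor HEK293 stable cells | Incubation: 45 min room-temperature Fluo4 loading, 110 s read | Detection: Kinetic Fluo4 calcium fluorescence | Measure: Integrated baseline-normalised fluorescence ratio, converted to per-well B score | Benchmarks: Low control buffer alone, high control maximal DAMGO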
TRPC6 act: mouse TRPC6 channel activation. Q61143. HEK293-TRPC6 membrane potential dye fluorescence; stronger effect = higher value. B-score at 10 µM. 310,000 compounds, 0.13% hits. AID 2550;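 active = B-score of the integrated fluorescence ratio above library mean plus 3 SD, and starting fluorescence ratio within library mean plus 5 SD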;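 also: higher score means more depolarization so channel activation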
TRPC4 inh: inhibitors of mouse TRPC4 channel; AID 2247; 300,000 compounds, 0.39% hits; HEK293 TRPC4beta/mu-opioid, DAMGO-evoked Fluo4 calcium flux; stronger effect = lower value; B-score at 10 µM; Q9QUQ5;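 active = B-score over 3 SD under the library average, no early fluorescence shift, positive overall ratio signal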
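Assay system: Stable TRPC4beta/mu-opioid receptor HEK293 cells | Reagent: DAMGO in two steps, submaximal then maximal | Compound dosing: Single concentration per test compound | Signal: Fluo4 Ca2+ flux fluorescence | Evaluation: Per-well B score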
TRPC4 spec 2: second check of whether TRPC6 inhibitors also affect mouse TRPC4. AID 2776. shares compounds with TRPC6 inhibitor. inhibition, % at 10 µM. 920 compounds, 42% hits. HEK293 TRPC4/MOR, membrane potential dye fluorescence; channel activated by saturating DAMGO dose;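 active = compounds whose fluorescence signal differed from control wells by over 3 SD, either direction, in both duplicate plates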
TRPC4 spec: mouse TRPC4 off-target activity of TRPC6 inhibitors; shares compounds with TRPC6 inhibitor; HEK293 TRPC4/mu-opioid, membrane potential fluorescence; activity change, negative = inhibition, % at 10 µM; 920 compounds, 61% hits;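 active = rise or fall in signal beyond 3 SD of buffer-only wells in both replicate plates, either sign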;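 also: integrated kinetic ratio of fluorescence range over baseline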
HEK293 MPD ctr 2-1: second counter-screen for TRPC6 inhibitors: parental HEK293 cells; shares compounds with TRPC6 inhibitor; parental HEK293 membrane potential dye fluorescence; maximal acetylcholine challenge after compound addition; signal change vs control, % at 10 µM; 920 compounds, 31% hits; AID 2779;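 active = membrane potential signal moving either way by over 3 SD of the maximum-effect control, in both duplicate plates, meaning non-specific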
HEK293 MPD ctr-1: checks TRPC6 inhibitor effects in parental HEK293 cells. shares compounds with TRPC6 inhibitor. parental HEK293 membrane potential dye fluorescence. membrane potential signal change, % at 10 µM. 920 compounds, 60% hits;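 active = membrane potential signal shifting up or down by more than 3 SD of buffer-only wells, on both duplicate plates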
HEK293 MPD ctr-2: parental HEK293 nonspecific activity of TRPC6 modulators. shares compounds with TRPC6 inhibitor. membrane potential dye fluorescence. 2,400 compounds, 51% hits. membrane potential signal change, % at 10 µM;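 active = membrane potential signal moves up or down beyond 5 SD from buffer-only wells, on both duplicate plates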
HEK293 MPD ctr 2-2: second check of TRPC6 modulator effects in parental HEK293 cells. membrane potential dye fluorescence; after compound, maximal acetylcholine stimulation. 2,400 compounds, 14% hits. shares compounds with TRPC6 inhibitor. inhibition, % at 10 µM;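 active = membrane potential signal drops by more than 5 SD from the mean control signal, in both duplicate plates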
TRPC4 ctr mod: selectivity of TRPC6 modulators against mouse TRPC4; shares compounds with TRPC6 inhibitor; HEK293 TRPC4/mu-opioid, membrane potential fluorescence; percent change from control (negative = decrease, positive = increase), % at 10 µM; 2,400 compounds, 69% hits;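 active = membrane potential signal moved up or down beyond 5 SD of buffer control wells, in both duplicate plates, actives on both sides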
TRPC4 ctr inh 2: mouse TRPC4 off-target activity of TRPC6 modulators, second screen; shares compounds with TRPC6 inhibitor; 2,400 compounds, 55% hits; inhibition, % at 10 µM; HEK293 TRPC4/mu-opioid, membrane potential dye fluorescence; stimulated with maximal-effect DAMGO; AID 488928;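 active = drop in membrane potential signal beyond 5 SD of the control wells in both duplicate plates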;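 also: TRPC4 counter screen for TRPC6 hits run under conditions tuned for TRPC6 not TRPC4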
TRPC6 block conf: mouse TRPC6 inhibitor confirmation; inhibition, % at 10 µM; 3,300 compounds, 43% hits; HEK293-TRPC6, membrane potential dye, ACh-evoked depolarization; shares compounds with TRPC6 inhibitor;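 active = fluorescence ratio falls more than 5 SD below the full-stimulation control mean, in both duplicate runs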;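 also: integrated fluorescence ratio of peak minus minimum over baseline after agonist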
TRPC6 act conf: confirmation of mouse TRPC6 activators | shares compounds with TRPC6 inhibitor | HEK293-TRPC6 membrane potential dye fluorescence, FDSS | activation, % at 10 µM | 2,800 compounds, 11% hits | AID 488961;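 active = ratio signal rise beyond 5 SD above unstimulated control wells' mean, seen in both duplicate runs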
Of the large screens only hits and unclear results are named; the others gave an inactive call (follow-up assays come after a bar, where shown).

Cc1ccc(OCCC(=O)OCC(=O)NC(=O)c2ccccc2)cc1	none
Cn1cccc1/C=C1\CCC/C(=C\c2cccn2C)C1=O	TRPC6 act 35 | HEK293 MPD ctr-2 261% | HEK293 MPD ctr 2-2 inactive | TRPC4 ctr mod 98% | TRPC4 ctr inh 2 inactive | TRPC6 block conf inactive | TRPC6 act conf 66%
Cc1ccc(Nc2c(-c3ccccn3)nc3cc(C)ccn23)cc1	TRPC6 inhibitor -5.5 | HEK293 MPD ctr-2 -134% | HEK293 MPD ctr 2-2 inactive | TRPC4 ctr mod -27% | TRPC4 ctr inh 2 72% | TRPC6 block conf inactive | TRPC6 act conf inactive
CCCC(=O)NC(c1ccc(N(C)C)cc1)c1ccc2cccnc2c1O (stereo not given)	none
CC(C)c1cc(-c2n[nH]c(=S)n2Cc2ccccc2)cs1	TRPC6 inhibitor -16 | HEK293 MPD ctr-2 inactive | HEK293 MPD ctr 2-2 inactive | TRPC4 ctr mod 8.5% | TRPC4 ctr inh 2 inactive | TRPC6 block conf inactive | TRPC6 act conf inactive
CCN(CC)CCCNc1oc(-c2ccc(OC)c(OC)c2)nc1C#N	TRPC6 inhibitor -6.4 | HEK293 MPD ctr-2 inactive | HEK293 MPD ctr 2-2 inactive | TRPC4 ctr mod inactive | TRPC4 ctr inh 2 inactive | TRPC6 block conf 46% | TRPC6 act conf inactive
CCn1c(-c2cc(-c3ccc(C)c(C)c3)nc3ccccc23)n[nH]c1=S	none
CC(O)CN=c1cc(-c2ccccc2)oc2ccc(Cl)cc12 (stereo not given)	TRPC6 inhibitor -7.3 | HEK293 MPD ctr-2 -134% | HEK293 MPD ctr 2-2 inactive | TRPC4 ctr mod -28% | TRPC4 ctr inh 2 37% | TRPC6 block conf 58% | TRPC6 act conf inactive
Cc1ccc(C(=O)OCCN(C)Cc2ccccc2)cc1	none
C=CCn1c(C(CCCC)CC(C)O)n[nH]c1=S (stereo not given)	none
CCOCCCn1cnc2c(c1=O)c1nc3ccccc3nc1n2-c1ccccc1	none
CC(=O)c1ccc(N2CCN(C(=O)CCCn3c(=O)[nH]c4ccccc4c3=O)CC2)cc1	none
CC(C)(C)c1nnc(NC(=O)Cc2ccccc2[N+](=O)[O-])s1	TRPC6 inhibitor -6.4 | HEK293 MPD ctr-2 inactive | HEK293 MPD ctr 2-2 inactive | TRPC4 ctr mod inactive | TRPC4 ctr inh 2 inactive | TRPC6 block conf inactive | TRPC6 act conf inactive
O=C(CC1C(=O)NCCN1C(=O)Nc1ccc(C(F)(F)F)cc1)Nc1ccc(F)cc1 (stereo not given)	TRPC6 inhibitor -5 | HEK293 MPD ctr-2 -106% | HEK293 MPD ctr 2-2 inactive | TRPC4 ctr mod -18% | TRPC4 ctr inh 2 45% | TRPC6 block conf inactive | TRPC6 act conf inactive
Cc1ccc(S(=O)(=O)N2CC(C)C(=O)CC2C)cc1 (stereo not given)	none
COc1ccc(-c2cn(-c3ccc(SC(F)F)cc3)c3[n+]2CCC3)cc1OC	TRPC6 inhibitor -6.3 | HEK293 MPD ctr-2 -137% | HEK293 MPD ctr 2-2 128% | TRPC4 ctr mod -20% | TRPC4 ctr inh 2 38% | TRPC6 block conf 64% | TRPC6 act conf inactive
COCCCNc1ccnc2c(Cl)cccc12	TRPC6 inhibitor -9 | HEK293 MPD ctr-2 -287% | HEK293 MPD ctr 2-2 inactive | TRPC4 ctr mod -44% | TRPC4 ctr inh 2 48% | TRPC6 block conf inactive | TRPC6 act conf inactive
NC(=O)CN1C(=O)NC2(CCCc3sccc32)C1=O (stereo not given)	none
COc1ccc(CCNC(=O)C2CCN(C(=O)c3ccc(F)cc3)CC2)cc1	none
N#Cc1ccc(Oc2ncccn2)cc1	none
O=C(NCCS(=O)(=O)N1CCCCCC1)c1ccccc1	none
CCCn1c(C)cc(C(=O)COc2ccc(-c3nnco3)cc2)c1C	none
CC(C)Cc1nc(N2CCN(C(=O)c3ccco3)CC2)c(C#N)c2c1CCCC2	none
CCOc1cc(N2CCOCC2)c(OCC)cc1NC(=O)CN1C(=O)C2CC=CCC2C1=O (stereo not given)	none
Cn1nc([N+](=O)[O-])nc1N1CCN(c2ccc(F)cc2)CC1	TRPC6 inhibitor -7 | TRPC4 spec 2 inactive | TRPC4 spec inactive | HEK293 MPD ctr 2-1 inactive | HEK293 MPD ctr-1 inactive | TRPC6 block conf inactive | TRPC6 act conf inactive
O=c1oc2ccc(Cl)cc2cc1-c1ccccc1	none
Cc1ccnc(NC(=O)c2ccc3c(c2)C(=O)N(CCC(C)C)C3=O)c1	none
O=C(CN1CCCC1)N1c2ccccc2Sc2ccc(C(F)(F)F)cc21	TRPC6 inhibitor -5.6 | HEK293 MPD ctr-2 inactive | HEK293 MPD ctr 2-2 inactive | TRPC4 ctr mod 12% | TRPC4 ctr inh 2 inactive | TRPC6 block conf 53%
COC(=O)c1ccccc1NC(=S)N(Cc1ccc2c(c1)OCO2)Cc1cc2ccc(C)cc2[nH]c1=O	none
COc1ccc(N2C(=O)CSC2c2ccc3c(c2)OCO3)cc1 (stereo not given)	TRPC6 inhibitor -7.5 | TRPC4 spec 2 inactive | TRPC4 spec inactive | HEK293 MPD ctr 2-1 inactive | HEK293 MPD ctr-1 inactive | TRPC6 block conf inactive | TRPC6 act conf inactive
Cc1ccc(NC(=O)CSc2nc3ccccc3c(=O)n2CCCN2CCCCC2)cc1C	TRPC6 inhibitor -7.9 | TRPC4 spec 2 33% | TRPC4 spec 5.6% | HEK293 MPD ctr 2-1 219% | HEK293 MPD ctr-1 9.0% | TRPC6 block conf inactive | TRPC6 act conf inactive
O=C1CCCCC1Sc1nnc(-c2ccc3c(c2)OCO3)o1 (stereo not given)	none
